The nature of data set [1]: Toxicity in african green monkey Vero cells by alamar blue assay. The following applies: chlorocebus sabaeus, read-out: LD50 (the source's name). The data set is classed as cell-based. The method in brief: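 Semiconfluent Vero cells (1 × 10^4/well; DMEM, 10% heat-inactivated FCS, 2 mM glutamine, penicillin/streptomycin) exposed to compound dilutions (3.9-500 µM series) with Alamar Blue for 24 h, 37 °C, 5% CO2. Controls are medium, AB and drug blanks, plus cells with DMSO. Percent AB reduction is read from absorbance at 570/600 nm against the DMSO control by the manufacturer's formula. LD50 reported as mean ± SEM.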
A general note: Alamar Blue is a resazurin reagent that responds to reducing activity.

In data set [2] the test system is Toxoplasma gondii. The data set is described as follows: Antimicrobial activity against Toxoplasma gondii RH tachyzoites assessed as inhibition of parasite invasion of african green monkey Vero cells pretreated for 1 hr before cell infection measured 24 to 48 hrs post infection. It counts as functional. Put shortly: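 RH tachyzoites (mouse ascites, passaged in Vero cells, needle- and 5 µm filter-purified), 2.5 × 10^5 pretreated 1 h at 37 °C in medium with compound (250-15.6 µM) or DMSO control. They then infect semiconfluent Vero cells at 10 parasites/cell, 37 °C, 5% CO2. Medium is replaced. Slides are methanol-fixed and Diff-Quick stained at 24 and 48 h. Percent parasitised is scored by light microscopy in 500 cells/slide, three repeats, mean ± SEM, giving ID50.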

The test system of data set [3] is Toxoplasma gondii. The data set is described as follows: Antimicrobial activity against Toxoplasma gondii RH tachyzoites assessed as inhibition of parasite gliding motility at 25 uM pretreated for 15 mins. It counts as functional. Put shortly:
(§1)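 RH-strain tachyzoites (passaged in Balb/c mice and Vero cells, filter-purified) pretreated 15 min at 37 °C with compound at 50, 25 or 10 µM; DMSO at maximum solvent level as control. Slides coated with 0.1% poly-L-lysine in PBS pH 7.2. Fixed in 4% formaldehyde/0.02% glutaraldehyde, stained with anti-SAG-1 (P30) mAb 1/50 plus FITC anti-IgG 1/100; trail number and length scored by confocal microscopy.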

Data set [4] concerns Toxoplasma gondii. The data set is described as follows: Antimicrobial activity against Toxoplasma gondii RH tachyzoites assessed as inhibition of parasite gliding motility pretreated for 15 mins. The data set is classed as functional. The method in brief: as §1
The subject of data set [5] is Vero. The data set is described as follows: Inhibition of serine protease in excreted-secreted products fraction of […] secretion proteins of Toxoplasma gondii RH tachyzoites infected in african green monkey Vero cells by SDS-PAGE and zymography. The data set is classed as cell-based. Put shortly: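 Tachyzoites (6 × 10^7 in 100 µL serum-free DMEM) pretreated 15 min at room temperature with compound at various concentrations. Micronemal secretion induced at 37 °C with 200 mM ethanol and stopped on ice after centrifugation. The ESP fraction was run in nonreducing 12% SDS-PAGE containing 0.1% gelatin at 90 V, 4 °C. Gel washed in 2.5% Triton X-100, developed overnight at 37 °C in Tris/CaCl2 pH 6.8 and Coomassie-stained; cleared bands read as activity.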

In data set [6] the test system is Toxoplasma gondii. The data set is described as follows: Antimicrobial activity against Toxoplasma gondii RH tachyzoites assessed as inhibition of parasite gliding motility at 10 uM pretreated for 15 mins. It counts as functional. Put shortly: as §1
Data set [7] concerns Vero. The data set is described as follows: Inhibition of serine protease in excreted-secreted products fraction of Toxoplasma gondii RH tachyzoites infected in african green monkey Vero cells by SDS-PAGE and zymography. It counts as cell-based. Put shortly: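 Purified tachyzoites (6 × 10^7/100 µL DMEM without serum) pretreated 15 min at room temperature with compound at various concentrations. Micronemal secretion is induced at 37 °C with 200 mM ethanol, then the parasites are pelleted and secretion stopped on ice. The ESP fraction goes in nonreducing sample buffer onto 12% SDS-PAGE with 0.1% gelatin, run at 90 V, 4 °C. The gel gets 2.5% Triton X-100 for 60 min, then develops overnight at 37 °C (50 mM Tris-HCl, 10 mM CaCl2, pH 6.8). Coomassie stain.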

Data set [8] concerns Toxoplasma gondii. The data set is described as follows: Antimicrobial activity against Toxoplasma gondii RH tachyzoites assessed as inhibition of parasite invasion of african green monkey Vero cells pretreated for 1 hr before cell infection measured 48 hrs post infection. It counts as functional. The conditions noted are these: read-out: ID50 (the source's name). Put shortly:
(§2)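 Purified RH tachyzoites (2.5 × 10^5) pretreated 1 h at 37 °C in medium with compound (250-15.6 µM) or DMSO control. They then infected semiconfluent Vero cells at 10 parasites/cell (37 °C, 5% CO2), after which medium was replaced. Slides fixed in methanol at 24 or 48 h and stained with Diff-Quick. Percentage parasitism from 500 cells per slide by light microscopy; three repeats; mean ± SEM; ID50 reported.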

Data set [9] has as its system Toxoplasma gondii. The data set is described as follows: Cytopathic effect against Toxoplasma gondii RH extracellular tachyzoites infected in african green monkey Vero cells assessed as induction of morphological changes at 25 uM after 8 hrs by electron microscopy. The data set is classed as functional, organism-based. Put shortly:
(§3)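 Purified extracellular tachyzoites exposed to 25 µM compound for 4 or 8 h. Fixed in 2.5% glutaraldehyde in cacodylate buffer, postfixed 30 min in 1% buffered OsO4, dehydrated and embedded in Spurr resin. Ultrathin sections stained with 8% uranyl acetate then 0.2% lead citrate and examined by transmission electron microscopy.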

Data set [10] deals with Toxoplasma gondii. The data set is described as follows: Cytopathic effect against Toxoplasma gondii RH intracellular tachyzoites infected in african green monkey Vero cells assessed as induction of morphological changes at 25 uM by electron microscopy. It counts as functional, organism-based. Put shortly:
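Vero cultures infected 24 h, then treated with 25 µM compound for 8 h. Fixed in 2.5% glutaraldehyde in cacodylate buffer, scraped, postfixed 30 min in 1% OsO4 and embedded in Spurr resin. Sections stained with uranyl acetate and lead citrate and viewed by TEM.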
Background: Cytopathic effects are the visible damage that an infection or toxin causes in cultured cells.

In data set [11] the test system is Toxoplasma gondii. The data set is described as follows: Cytopathic effect against Toxoplasma gondii RH extracellular tachyzoites infected in african green monkey Vero cells assessed as induction of morphological changes at 25 uM after 4 hrs by electron microscopy. It counts as functional, organism-based. Put shortly:
as §3

The test system of data set [12] is Toxoplasma gondii. The data set is described as follows: Antimicrobial activity against Toxoplasma gondii RH tachyzoites assessed as inhibition of parasite invasion of african green monkey Vero cells pretreated for 1 hr before cell infection measured 24 hrs post infection. It counts as functional. The following applies: read-out: ID50 (the source's name). The method in brief: as §2

Data set [13] deals with Toxoplasma gondii. The data set is described as follows: Antimicrobial activity against Toxoplasma gondii RH tachyzoites assessed as inhibition of parasite gliding motility at 50 uM pretreated for 15 mins. It counts as functional. The method in brief:
as §1

Three molecules from ChEMBL document CHEMBL1157816, “Action of a pentacyclic triterpenoid, maslinic acid, against Toxoplasma gondii” (J Nat Prod, 2010) can be followed below.

SMILES strings stand for the structures. Activity calls are given as the source filed them. The calls are words filed in the database; no cut-off is given here.

As for `NCCc1ccc(S(=O)(=O)F)cc1`, the CC50 in data set [1] stood at 36.9 µM.

For the molecule `CC1(C)CC[C@]2(C(=O)O)CC[C@]3(C)C(=CC[C@@H]4[C@@]5(C)C[C@@H](O)[C@H](O)C(C)(C)[C@@H]5CC[C@]43C)[C@@H]2C1` [MASLINIC ACID], the inhibition result in the data set on Toxoplasma gondii [2], in the data set on Toxoplasma gondii [4] and in the data set with Vero [7] was “Dose-dependent effect” in each case. Also, in the data set on Toxoplasma gondii [3], the inhibition at 25 µM turned out to be 59.7%. Moreover, in the data set with Toxoplasma gondii [4], the “inhibition (INH)” value amounted to 100%. Besides, the inhibition entry in the data set on Vero [5], in the data set with Toxoplasma gondii [9], with Toxoplasma gondii [10] and with Toxoplasma gondii [11] was “Active” each time. The inhibition at 10 µM with Toxoplasma gondii [6] was 58.8%. In addition, the results for the IC50 in the data set with Toxoplasma gondii [8] and with Toxoplasma gondii [12] were 8 µM and 46 µM, respectively. Also, the inhibition at 50 µM with Toxoplasma gondii [13] is not below 100%. Further, the CC50 in data set [1] was 237 µM.

Consider `O=S(=O)(F)Cc1ccccc1` [PHENYLMETHYLSULFONYLFLUORIDE], for which the inhibition result in the data set on Vero [7] is “Dose-dependent effect”. The CC50 in [1] stood at 133 µM.

Broadly, the inhibition is the drop in the measured response relative to a control, in per cent.
